For series [1], the system named is Liver cytosol. Nature of the series: Drug metabolism in human liver cytosol assessed as 26-carboxy,20(S)-Ginsenoside Rh2 formation at 10 uM by LC/MS analysis in presence of 50 uM disulfiram aldehyde dehydrogenase inhibitor. Type of series: ADME. In outline: (§1)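 Pooled human liver cytosol (1 mg/ml) with 2 mM NAD+ and inhibitor in 100 mM potassium phosphate pH 7.4; inhibitors given from DMSO, 0.1% v/v final. After 15 min preincubation at 37°C, started with 10 μM M1-1 or 26-aldehyde-Rh2. Run 60 min, stopped with ice-cold acetonitrile. Duplicates, uninhibited controls; M2-3 acid measured by LC/MSn.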

Series [2] concerns Liver. Nature of the series: Drug level in human liver S9 fraction treated with 10 uM 20(S)-ginsenoside Rh2 for 60 mins by MS2 spectra. Type of series: ADME, subcellular. To be noted: s9, 1 h. An outline of the steps:
(§2)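 Rh2 at 10 μM final (from methanol stock; 0.1% v/v methanol final) in 100 mM potassium phosphate pH 7.4 with 2 mM NADPH, open-to-air tubes at 37°C. 3 min preincubation, then started with liver microsomes or S9 at 1 mg/ml protein. Incubated 60 min, stopped with equal volume ice-cold acetonitrile. Controls lacked NADPH; duplicates. Metabolites detected by LC/ion-trap MSn.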

Series [3] deals with Liver microsome. Nature of the series: Retention time in human liver microsomes treated with 10 uM 20(S)-ginsenoside Rh2 by MS2 spectra. In kind it is ADME. In outline: (§3)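 Samples: incubation mixed with equal volume methanol, centrifuged at 14,000g for 5 min, dried under nitrogen at 40°C, reconstituted. Separated on Eclipse XDB-C18 (4.6 × 150 mm, 5 μm) at 0.5 ml/min. Gradient: 0.1% formic acid in methanol against 0.1% formic acid in 5 mM ammonium acetate, 70% to 100% organic over 17 min. Ion-trap MSn detection.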
(In general: Liver microsomes are a subcellular fraction often used to study metabolism.)

In series [4] the test system is Liver microsome. The series is described as follows: Drug level in beagle dog liver microsomes treated with 10 uM 20(S)-ginsenoside Rh2 for 60 mins by MS2 spectra. In kind it is ADME, Canis lupus familiaris. To be noted: 1 h. In outline:
as §2

The subject of series [5] is Liver. Nature of the series: Retention time in human liver S9 fraction treated with 10 uM 20(S)-ginsenoside Rh2 by MS2 spectra. Type of series: ADME, subcellular. In outline:
as §3

Series [6] deals with Liver cytosol. Nature of the series: Drug metabolism in human liver cytosol assessed as 26-carboxy,20(S)-Ginsenoside Rh2 formation at 10 uM by LC/MS analysis in presence of 50 uM 4-methylpyrazole alcohol dehydrogenase inhibitor. In kind it is ADME. An outline of the steps:
as §1

The target of the next series is Cytochrome P450 3A4 (Homo sapiens, UniProt P08684). Nature of the series: Drug level in human recombinant CYP3A4 treated with 10 uM 20(S)-ginsenoside Rh2 for 60 mins by MS2 spectra. Type of series: ADME. The following applies: recombinant enzyme, 1 h. An outline of the steps: (§4)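 Recombinant human P450 (50 nM) with 10 μM Rh2 under the microsomal conditions: 100 mM potassium phosphate pH 7.4, 2 mM NADPH, 37°C for 60 min. Stopped with equal volume ice-cold acetonitrile. Run in duplicate; products analysed by LC/ion-trap MSn.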
Sequence of Cytochrome P450 3A4 (P08684 whole entry): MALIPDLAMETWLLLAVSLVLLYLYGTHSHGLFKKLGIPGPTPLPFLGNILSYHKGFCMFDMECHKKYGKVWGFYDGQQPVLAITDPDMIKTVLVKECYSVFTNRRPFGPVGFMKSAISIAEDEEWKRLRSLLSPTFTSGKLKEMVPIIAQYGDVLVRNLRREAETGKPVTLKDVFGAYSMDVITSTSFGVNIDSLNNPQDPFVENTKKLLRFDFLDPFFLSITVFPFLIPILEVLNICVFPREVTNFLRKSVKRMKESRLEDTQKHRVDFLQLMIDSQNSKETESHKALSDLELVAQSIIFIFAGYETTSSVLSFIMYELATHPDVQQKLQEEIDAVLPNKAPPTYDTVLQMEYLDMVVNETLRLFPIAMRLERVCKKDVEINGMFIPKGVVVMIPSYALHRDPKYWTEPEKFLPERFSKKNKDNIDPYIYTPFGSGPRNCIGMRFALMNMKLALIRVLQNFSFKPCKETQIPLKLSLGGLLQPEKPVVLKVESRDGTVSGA

In another series the target is Cytochrome P450 3A5 (Homo sapiens, UniProt P20815). Nature of the series: Drug level in human recombinant CYP3A5 treated with 10 uM 20(S)-ginsenoside Rh2 for 60 mins by MS2 spectra. Type of series: ADME. To be noted: recombinant enzyme, 1 h. In outline:
as §4

The test system of series [7] is Liver. The series is described as follows: Drug level in CD-1 mouse liver microsomes treated with 10 uM 20(S)-ginsenoside Rh2 for 60 mins by MS2 spectra. In kind it is ADME. The following applies: 1 h. An outline of the steps:
as §2

Series [8] concerns Liver microsome. Nature of the series: Drug level in human liver microsomes treated with 10 uM 20(S)-ginsenoside Rh2 for 60 mins by MS2 spectra. In kind it is ADME. The following applies: 1 h. In outline: as §2
Series [9] in a line: Drug level in cynomolgus monkey liver microsomes treated with 10 uM 20(S)-ginsenoside Rh2 for 60 mins by MS2 spectra. In kind it is ADME, Macaca fascicularis. To be noted: 1 h. In outline:
as §2

In series [10] the test system is Liver cytosol. Nature of the series: Drug metabolism in human liver cytosol assessed as 26-carboxy,20(S)-Ginsenoside Rh2 formation at 10 uM by LC/MS analysis in presence of 100 uM raloxifene aldehyde oxidase inhibitor. In kind it is ADME. To be noted: in the assay text read “100 nM raloxifene” for “100 uM raloxifene”. In outline: as §1
In series [11] the test system is Liver microsome. The series is described as follows: Drug level in Sprague-Dawley rat liver microsomes treated with 10 uM 20(S)-ginsenoside Rh2 for 60 mins by MS2 spectra. In kind it is ADME. The following applies: 1 h. An outline of the steps: as §2
Series [12] is described as follows: Retention time in cynomolgus monkey liver microsomes treated with 10 uM 20(S)-ginsenoside Rh2 by MS2 spectra. Type of series: ADME, Macaca fascicularis. In outline:
as §3

This passage reports Drug metabolism and Retention_time results from ChEMBL document CHEMBL3525925, “In vitro studies on the oxidative metabolism of 20(s)-ginsenoside Rh2 in human, monkey, dog, rat, and mouse liver microsomes, and human liver s9” (Drug Metab Dispos, 2012).

Sequence of Cytochrome P450 3A5 (P20815 whole entry): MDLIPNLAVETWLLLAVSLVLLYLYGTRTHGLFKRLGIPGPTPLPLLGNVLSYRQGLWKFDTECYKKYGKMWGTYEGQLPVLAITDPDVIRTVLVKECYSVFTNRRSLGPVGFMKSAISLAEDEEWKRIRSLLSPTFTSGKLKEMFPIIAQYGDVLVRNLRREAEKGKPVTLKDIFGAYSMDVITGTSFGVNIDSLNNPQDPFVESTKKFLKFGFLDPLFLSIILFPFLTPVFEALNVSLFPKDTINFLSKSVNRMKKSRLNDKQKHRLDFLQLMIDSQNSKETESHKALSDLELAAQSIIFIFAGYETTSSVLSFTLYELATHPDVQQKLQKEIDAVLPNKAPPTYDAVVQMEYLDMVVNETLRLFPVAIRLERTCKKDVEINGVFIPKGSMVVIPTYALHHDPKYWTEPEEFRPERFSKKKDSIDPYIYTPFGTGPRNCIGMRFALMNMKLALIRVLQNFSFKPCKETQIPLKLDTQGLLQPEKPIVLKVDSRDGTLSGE

As to `C/C(=C\CC[C@](C)(O)[C@H]1CC[C@]2(C)[C@@H]1[C@H](O)C[C@@H]1[C@@]3(C)CC[C@H](O[C@@H]4O[C@H](CO)[C@@H](O)[C@H](O)[C@H]4O)C(C)(C)[C@@H]3CC[C@]12C)CO`, the Drug metabolism result in the series on Liver cytosol [1] is recorded as “metabolite_not_detected”; in the series on Liver [2] it was “metabolite_detected”; with Liver microsome [4], “metabolite_detected”; in the series with Liver cytosol [6], “metabolite_not_detected”; on Cytochrome P450 3A4, “metabolite_detected”; at Cytochrome P450 3A5, “metabolite_detected”. Besides, the Drug metabolism entry in the series on Liver [7] was “metabolite_detected”; in the series with Liver microsome [8], “metabolite_detected”; in series [9] it was “metabolite_detected”; with Liver cytosol [10] it was “metabolite_not_detected”; with Liver microsome [11] it was “metabolite_detected”. Moreover, the Retention_time with Liver microsome [3] and with Liver [5] was 16.7 min in each case.

As to `CC(C)(O)C(CC[C@](C)(O)[C@H]1CC[C@]2(C)[C@@H]1[C@H](O)C[C@@H]1[C@@]3(C)CC[C@H](O[C@@H]4O[C@H](CO)[C@@H](O)[C@H](O)[C@H]4O)C(C)(C)[C@@H]3CC[C@]12C)SC[C@H](NC(=O)CC[C@H](N)C(=O)O)C(=O)NCC(=O)O` (stereo not given in full), the Retention_time in [12] came to 10.6 min. Besides, the Drug metabolism result in the series on Liver [2], with Liver microsome [4], at Cytochrome P450 3A4, on Cytochrome P450 3A5, with Liver [7] and in the series on Liver microsome [8] was “metabolite_not_detected” throughout. Moreover, the results for the Drug metabolism result (in series [9]; in the series on Liver microsome [11]) were “metabolite_detected” and “metabolite_not_detected”, respectively.

For the molecule `C/C(C=O)=C\CC[C@](C)(O)[C@H]1CC[C@]2(C)[C@@H]1[C@H](O)C[C@@H]1[C@@]3(C)CC[C@H](O[C@@H]4O[C@H](CO)[C@@H](O)[C@H](O)[C@H]4O)C(C)(C)[C@@H]3CC[C@]12C`, the Drug metabolism entry in the series with Liver cytosol [1], in the series with Liver cytosol [6] and in the series on Liver cytosol [10] was “metabolite_not_detected” throughout.
